# Entries after “also recorded” stand apart in the source; their conditions may differ.
# Columns and labels:
# HCoV-229E [1] = experiment: microbe, parasite or virus in culture; assay type: cell-based
# SARS-CoV-2 [2] = assay type: cell-based
# proximal lung organoids = experiment: Organoid viability by LDH release; assay type: cell-based, human; conditions: days 3 and 4, cordycepin 30 µM
# Outline: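 Human proximal airway organoids derived from embryonic stem cells, expanded in matrigel in AES expansion medium, plated as one matrigel dome (~2000 organoids) per well. Test compounds (10 or 30 µM) or 0.5% DMSO were added on day 0, with three domes per condition. LDH release was read over 4 days; absorbance at 490 nm minus 680 nm background was converted to % cytotoxicity.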
# HCoV-229E [3] = assay type: cell-based
# HCoV-229E [4] = assay type: cell-based; remark: listed apart in the source
# SARS-CoV-2 replicon = experiment: HeLa-integrated SARS-CoV-2 replicon activity, N-HiBiT luminescence; assay type: cell-based
# Outline: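 HeLa Flp-In T-REx replicon cells plated at 10% confluence, then induced 24 h later with 3 µg/mL doxycycline in regular FBS. After 16-24 h, a lytic detergent buffer with LgBiT and furimazine was added at a volume equal to the media to complement HiBiT-tagged nucleoprotein. Plates were shaken 10 min before reading luminescence. Replicon-free parental cells gave background; compound concentrations were compared with DMSO.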
# AMPK, mTOR, Akt [5] = assay type: cell-based, human
# AMPK, mTOR, Akt [6] = assay type: cell-based, human; conditions: 30 µM, HeLa-replicon cells, doxycycline 24 hours
# HCoV-229E [7] = conditions: concentrations higher than 0.1 µM; cited from earlier work
# HCoV-229E [8] = assay type: cell-based; remark: listed apart in the source
# SARS-CoV-2 [9] = conditions: cited from earlier work
compound,measurement,setting,value
"Nc1ncnc2c1ncn2[C@@H]1O[C@H](CO)C[C@H]1O [Cordycepin, cordycepin]",IC50,"HCoV-229E [1]; Human coronavirus 229E, Huh-7, read-out: IC50, 229E viral replication (Fig. 6B)",2.1 µM
same,difference in SARS-CoV-2 viral RNA release compared to DMSO,SARS-CoV-2 [2],100 fold
same,cytotoxicity (LDH assay),proximal lung organoids,below 20%
same,"229E viral RNA release in media, time of incubation assay",HCoV-229E [3],dramatically reduced viral RNA release in media even up to 72 hpi
same,"229E viral RNA release, pre-treatment assay",HCoV-229E [3],reduced viral RNA release; also recorded: strong inhibition
same,"level of 229E viral RNA released, time of removal assay",HCoV-229E [3],reduced the level of viral RNA released even after being removed
same,"infectivity by TCID50, fold higher than that observed for BTZ-1 and ADEP-42",HCoV-229E [4],around 5 fold
same,inhibition of replicon activity,"SARS-CoV-2 replicon; 3 µg/mL doxycycline, 24 hours",did not show inhibition of replicon activity
same,phosphorylation level of AMPK,"AMPK, mTOR, Akt [5]",increased
same,protein level of AMPK,"AMPK, mTOR, Akt [5]",remained constant
same,total levels of mTOR and Akt compared to DMSO,"AMPK, mTOR, Akt [5]",large decrease
same,"AMPK, mTOR or Akt phosphorylation","AMPK, mTOR, Akt [6]",No significant changes
same,total Akt levels,"AMPK, mTOR, Akt [6]",did decrease
same,total mTOR protein levels,"AMPK, mTOR, Akt [6]",not affected
same,reduction of SARS-CoV-2 RNA release,SARS-CoV-2 SB2 strain,99%
same,SI = CC50/IC50,SARS-CoV-2 SB2 strain; SARS-CoV-2,more than 20
"CN(C)C(=N)N=C(N)N [Metformin, metformin]","229E replication, various concentrations",HCoV-229E [1],inhibited 229E replication in a dose-dependent manner
"CCC(CC)COC(=O)[C@H](C)N[P@](=O)(OC[C@H]1O[C@@](C#N)(c2ccc3c(N)ncnn23)[C@H](O)[C@@H]1O)Oc1ccccc1 [Remdesivir, remdesivir]","229E viral RNA release, pre-treatment assay",HCoV-229E [3],little to no inhibition
same,IC50,"SARS-CoV-2 replicon; read-out: IC50, inhibition of replicon activity, 3 µg/mL doxycycline, 24 hours",0.4 µM
same,inhibition of 229E,HCoV-229E [7],~100%
Nc1ncnc2c1ncn2[C@@H]1O[C@H](COP(=O)(O)OP(=O)(O)OP(=O)(O)O)C[C@H]1O [cordycepin-TP],229E viral RNA release,"HCoV-229E [1]; 10 µM, same concentration as cordycepin, […]",only weakly inhibited viral RNA release
same,229E S protein expression (IF),HCoV-229E [8],did not impact S protein expression
COc1ccc2c(c1)[nH]c1c(C)nccc12 [harmine],IC50,SARS-CoV-2 [9],7.5 µM

# — paper PMC11543989 (Communications Biology, 2024)
